NR2E3 ag-1 – human photoreceptor-specific nuclear receptor agonism; inhibition of corepressor binding, % at 3.98 µM; CHO-S Gal4-NCOR/VP16-NR2E3 two-hybrid, luciferase; Q9Y5X4; AID 602229; 0.35% of 360,000 active;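 active means inhibition above the mean of all tested compounds plus 3 SD, cut at about 70% in these data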;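 further: 0% = DMSO with NR2E3 transfected cells and 100% = cells lacking NR2E3 construct; higher means lower luciferase signal from less NR2E3 corepressor binding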
NR2E3 ag-2 – agonists of human nuclear receptor NR2E3. Q9Y5X4. GST-NR2E3/biotin-RetCOR TR-FRET, 1536-well. inhibition of corepressor binding, % at 4.78 µM. 0.12% of 320,000 active;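 active means percent inhibition above the cutoff of mean plus 3 SD of all tested compounds, set per screening campaign, cut at about 20% in these data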;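 further: 0% = DMSO wells and 100% = biotin wells as full block of FRET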
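Format: 1536-well format; test system: GST-NR2E3 and biotin-RetCOR proteins; read-out basis: percent inhibition of TR-FRET ratio; timing: 5 h incubation at 4 °C; detection: time-resolved FRET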
NR1D1 modulator – modulators of human Rev-erb alpha DNA binding; P20393; activity, % at 10 µM; Rev-erbα–FITC-DNA binding, fluorescence polarization, 90 min; 0.79% of 370,000 active;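 active means activity above about 14%, limit read from the data; passing the limit was not always enough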;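 further: 0% = DMSO wells with 35 nM protein and 100% = DMSO wells with 750 nM protein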
Target sequence (P20393 whole entry, looked up): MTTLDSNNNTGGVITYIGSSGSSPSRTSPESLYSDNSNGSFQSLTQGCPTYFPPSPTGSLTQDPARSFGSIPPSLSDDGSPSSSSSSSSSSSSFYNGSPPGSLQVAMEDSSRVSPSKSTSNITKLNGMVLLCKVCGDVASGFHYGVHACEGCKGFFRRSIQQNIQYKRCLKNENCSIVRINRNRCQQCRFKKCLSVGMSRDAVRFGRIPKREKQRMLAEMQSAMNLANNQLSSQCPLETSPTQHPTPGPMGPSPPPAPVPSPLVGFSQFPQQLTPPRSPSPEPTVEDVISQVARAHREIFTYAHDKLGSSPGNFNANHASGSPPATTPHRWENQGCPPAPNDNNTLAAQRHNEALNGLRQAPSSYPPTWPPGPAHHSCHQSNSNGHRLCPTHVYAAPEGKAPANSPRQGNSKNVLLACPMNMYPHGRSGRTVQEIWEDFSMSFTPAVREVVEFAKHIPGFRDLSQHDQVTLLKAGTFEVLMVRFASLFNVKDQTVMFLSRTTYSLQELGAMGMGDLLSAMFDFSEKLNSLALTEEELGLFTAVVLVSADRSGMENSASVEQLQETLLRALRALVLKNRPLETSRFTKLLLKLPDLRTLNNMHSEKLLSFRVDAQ
PG9 Ab binder – PG9 antibody binding by small molecule; TR-FRET gp120-PG9 antibody binding; inhibition, % at 6.7 µM; 0.43% of 360,000 active; AID 624416; in the data active means inhibition above about 8.5%
Rev-erbA confirm – Rev-erb alpha (human) modulation, hit confirmation; Rev-erb alpha FITC-DNA binding, fluorescence polarization, 90 min; 61% of 3,000 active; activation, % at 25 µM; shares compounds with NR1D1 modulator;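 active means activation at or above a set limit, or at least 3 SD above the negative control mean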;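 further: 0% = 35 nM protein with DMSO and 100% = 750 nM protein high control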
RORg DNA counter – RORgamma DNA-binding activity, dose-response counter-screen; shares compounds with NR1D1 modulator; purified RORgamma protein-FITC-DNA binding, fluorescence polarization; IC50, µM; 8% of 910 active;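 active means Compounds whose fitted half-maximal concentration for disrupting protein-DNA binding is below 10 micromolar; the record names Rev-erb in its text, so the target is in doubt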
Starred values were filed as active, the others as inactive; i = inactive; / = not tested or not shown. Sampled rows, rich in hits. Any-hit rate of the full collection: about 1.4%.

SMILES | NR2E3 ag-1 | NR2E3 ag-2 | NR1D1 modulator | PG9 Ab binder | Rev-erbA confirm | others
COc1ccc2c(C)cc(SCC(=O)NC3CCCCC3)nc2c1 | 14 | / | 121* | 2 | 53* | RORg DNA counter=>40
CCOc1ccc(-c2ccc(SCC(=O)Nc3nnc(CC)s3)nn2)cc1 | -66 | -4 | -5 | -2 | /
Cc1ccc(Cn2c(=O)n(Cc3ccc(C(=O)NCC4COC4)cc3)c(=O)c3ccccc32)cc1 | / | / | -1 | / | /
COc1ccc(-n2nc(C(=O)NCC(=O)Nc3cc(Cl)c(OC)cc3OC)c3ccccc3c2=O)cc1 | -6 | 1 | 53* | 1 | 50* | RORg DNA counter=>40
c1ccc(CCNc2nc3ccccc3n3nnnc23)cc1 | 2 | 0 | 49* | 2 | 30*
COC(=O)C1CN(Cc2ccc(C)cc2)CCS(=O)(=O)N1Cc1cn(Cc2ccc(C)cc2)nn1 (stereo unspecified) | / | / | 1 | / | /
CC1CC(=O)N(c2ccc(NCCc3ccc(O)cc3)c([N+](=O)[O-])c2)C1=O (stereo unspecified) | -35 | 2 | 19* | 0 | 7
COc1ccc(CCn2c(O)c(C=Nc3cccc(F)c3)c(=O)[nH]c2=O)cc1OC | -18 | -2 | 38* | 3 | 1
CCCCC(=O)N1CCC(NS(=O)(=O)c2ccc3c(c2)CCN3C(C)=O)CC1 | / | / | -3 | / | /
O=C(NNC(=O)c1ccc(Br)s1)c1cccc(S(=O)(=O)N2CCCC2)c1 | 8 | 1 | 2 | -1 | /
COc1cccc(C(=O)n2ccc3ccc(-c4ccc5ccn(Cc6ccc(C#N)cc6)c5c4)cc32)c1 | / | / | 48* | / | 9
Cc1ccc(SCC(=O)Nc2cc(C)on2)cc1 | -32 | -3 | 7 | 1 | /
C=CCn1c(Cc2cccs2)nnc1SCC(=O)Nc1ccc2c(c1)OCO2 | / | / | 4 | / | /
CCC(=O)c1cn(CC(=O)Nc2cccc(OC)c2)c2ccccc12 | -3 | 5 | 26* | -1 | 18
CCCCN(C)C(=O)CN1C(=O)C2CCCCN2C(=O)c2ccccc21 (stereo unspecified) | / | / | -1 | / | /
C=CCn1c(SCCN2C(=O)c3ccccc3C2=O)nc2scc(-c3ccc(F)cc3)c2c1=O | -27 | / | 21* | 1 | 14
COc1cc2c(cc1NC(=O)C(C)N1CCN(S(=O)(=O)c3ccc(C)c(C)c3)CC1)oc1ccccc12 (stereo unspecified) | -21 | 0 | -2 | 0 | /
Cc1ccsc1C(=O)NNC(=O)c1cccc(S(=O)(=O)N2CCCC2)c1 | -10 | 3 | 18* | 2 | -5
C[C@@H]1CC2C3CCC4=CC(=O)C=C[C@]4(C)[C@@]3(F)[C@@H](O)C[C@]2(C)[C@@]1(O)C(=O)CO (stereo partly specified) | / | / | -5 | / | /
CCN(CC)c1ccc(C=C2SC(=S)NC2=O)cc1 | -6 | / | 39* | -7 | 30* | RORg DNA counter=>40
CCc1cc(Cl)c(OC)c(C(=O)NC[C@H]2CCCN2CC)c1O | / | / | 5 | / | /
COc1ccc(C)cc1NC(=O)c1sc2nc(C)nc(N3CCOCC3)c2c1C | -30 | 0 | 7 | -1 | /
Cc1ccc2cc(C#N)c(SCC(=O)N3CCCc4ccccc43)nc2c1 | -5 | 1 | 60* | -2 | 44* | RORg DNA counter=>40
N#C/C(=C(/O)C(Cl)c1ccccc1)c1nc2ccccc2s1 (stereo unspecified) | -33 | 0 | 76* | -1 | 49* | RORg DNA counter=>40
Cc1ccc(C2=CCN(C)C(=O)N2c2ccc(Br)cc2)cc1 | / | / | 4 | / | /
SMILES | NR2E3 ag-1 | NR2E3 ag-2 | NR1D1 modulator | PG9 Ab binder | Rev-erbA confirm | others
Cc1ccc2nc(-c3ccc(NC(=O)CSc4nnc(Cc5cccs5)n4C)cc3)sc2c1 | / | / | 43* | / | 25*
N#Cc1cccc(Oc2ccc(-c3cnc4ccccc4n3)cc2)c1C#N | -1 | 0 | 5 | 0 | /
COc1ccc(-c2ccc(C#N)c(SCC(=O)OCc3ccccc3)n2)cc1OC | -12 | -1 | 5 | 2 | /
CC(=O)Nc1ccc2ccc3cccc4ccc1c2c34 | -43 | -2 | 33* | -11 | 28*
CCn1c(SCc2nc3ccccc3nc2C)nnc1-c1cccs1 | 0 | 1 | 5 | -2 | /
CCOC(=O)Cn1c(=NC(=O)C(C)C)sc2c(C)cc(C)cc21 | -13 | 3 | 0 | -1 | /
Cc1nc(SCC(=O)NCc2ccco2)c2c(C)c(C)sc2n1 | 2 | 1 | -2 | -3 | /
CCC(c1nnnn1-c1c(C)cccc1C)N1CCN(c2cccc(C(F)(F)F)n2)CC1 (stereo unspecified) | 0 | / | -4 | -1 | /
CC(C)(N[C@@H](Cc1c[nH]c2ccccc12)C(=O)NCC(c1ccccc1)c1ccccc1)C(=O)NC1CCCCC1 | / | / | 2 | / | /

Source: PubChem BioAssay
